# Screens from PubChem BioAssay.
# RGS4 pot = RGS4 potentiation or activation | AID 463111 | B-score at 10 µM | 310,000 tested, 0.92% active | HEK293 M3R/inducible RGS4, carbachol calcium flux Fluo4; active compounds read low;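 active means B-score of the integrated calcium signal more than 4 SD below the library mean, with starting fluorescence not abnormally high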;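 further: negative B-score means reduced calcium response which marks RGS4 activation or potentiation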
#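 test system = M3R-expressing HEK293 line, RGS4 induced by doxycycline | probe or stimulus = carbachol at ECmax as muscarinic agonist stimulus | timing = dye loading 30 min 37 °C, buffer rest 30 min RT | signal = calcium dye Fluo4 fluorescence | evaluation = B score from integrated fluorescence ratio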
# MrgX1 PAM = human MrgX1 positive allosteric modulation, primary screen; B-score at 10 µM; 310,000 tested, 0.63% active; MrgX1-HEK293, Fluo-4 calcium flux, FDSS; active compounds read high; Q96LB2;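 active means plate-corrected calcium response at least 3 library SD above typical, normal starting fluorescence, not activating the receptor alone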;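 further: compound read alongside a low EC10 to EC30 dose of BAM8-22 agonist; peak minus trough fluorescence over baseline measured at the second addition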
# Target sequence (Q96LB2 whole entry, looked up): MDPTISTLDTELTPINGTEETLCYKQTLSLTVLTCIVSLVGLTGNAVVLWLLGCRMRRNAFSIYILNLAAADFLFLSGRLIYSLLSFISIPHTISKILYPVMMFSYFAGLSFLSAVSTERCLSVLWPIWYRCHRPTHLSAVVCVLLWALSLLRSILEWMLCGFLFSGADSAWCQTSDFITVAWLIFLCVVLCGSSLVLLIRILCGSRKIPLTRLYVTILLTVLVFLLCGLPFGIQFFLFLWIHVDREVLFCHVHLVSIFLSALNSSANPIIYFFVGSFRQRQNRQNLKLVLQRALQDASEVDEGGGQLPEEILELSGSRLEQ
# MrgX1 agonist = human MrgX1 receptor agonism, primary screen; Q96LB2; MrgX1-HEK293 cells, Fluo-4 calcium fluorescence, agonist mode; active compounds read high; B-score at 10 µM; 310,000 tested, 0.44% active; AID 588627;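 active means calcium response B-score plate-corrected fluorescence ratio at least 3 library SD, with starting fluorescence B-score inside 5 SD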
#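 Test system: HEK293 cells stably expressing human MrgX1 receptor; Input: fifteen thousand cells per well; Dosing: compound delivered in addition one of three; Schedule: overnight seeding, then 1 h dark dye loading; Technique: Fluo-4 NW calcium fluorescence; Measure: B-scored fluorescence response ratio; Controls: positive and negative controls per plate.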
# MrgX1 antag = antagonists of human MrgX1 receptor | B-score at 10 µM | Q96LB2 | MRGX1-HEK293 calcium flux, Fluo-4, BAM8-22 antagonism; active compounds read low | 310,000 tested, 1.3% active | AID 588676;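 active means calcium-response B-score plate-corrected more than 3 library SD below zero, starting fluorescence within 5 deviations, no agonist response on first addition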;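 further: peak minus trough fluorescence over baseline after final BAM8-22 challenge near maximal dose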
# RGS4 inh = inhibitors of human RGS4; 310,000 tested, 0.45% active; HEK293 M3R/RGS4 inducible, Fluo-4 calcium flux; active compounds read high; triggered by carbachol at its EC20; B-score at 10 µM; AID 463165;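 active means B-score, a plate-corrected calcium signal, over three deviations above library mean, with baseline fluorescence within five deviations of library mean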;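 further: RGS4 expression induced by doxycycline in cells with stable M3 receptor; B-score is computed from the integrated fluorescence ratio over baseline after carbachol; higher B-score means a larger calcium signal and so more RGS4 inhibition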
# Target sequence (P49798 whole entry, looked up): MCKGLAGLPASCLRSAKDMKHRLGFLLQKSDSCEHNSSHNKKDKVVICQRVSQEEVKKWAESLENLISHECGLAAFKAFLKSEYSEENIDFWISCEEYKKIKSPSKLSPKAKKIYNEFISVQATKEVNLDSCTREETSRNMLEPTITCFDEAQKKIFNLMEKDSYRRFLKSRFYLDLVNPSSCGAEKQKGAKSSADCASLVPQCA
# Lipid droplet = modulators of hepatic lipid droplet formation; inhibition, % at 6.5 µM; 240,000 tested, 0.4% active; AML12 mouse hepatocytes, oleate lipid droplets, BODIPY imaging; AID 1656;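 active means lipid droplet intensity inhibited by at least 50%, with more than 500 cells counted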
#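 Assay system: AML12 mouse liver cells | Compound dosing: One dose, 6.5 µM compound | Read-out basis: Droplet intensity reduction, % inhibition | Measured by: Fluorescence imaging, 20x objective, two fields per well | Schedule: Overnight treatment with compound plus oleate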
# MrgX1 antag conf = confirmation of human MrgX1 receptor antagonists; MrgX1-HEK293, BAM8-22 calcium flux, Fluo-4; active compounds read low; shares compounds with MrgX1 antag; remaining BAM8-22 calcium response % of control (active compounds read low), % at 10 µM; 2,300 tested, 19% active;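 active means remaining agonist calcium response no higher than 100% minus 3 SD of agonist-only control wells, with starting fluorescence near control levels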;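 further: agonist BAM8-22 given at a near maximal EC90 to ECmax level; peak minus minimum fluorescence divided by baseline after agonist addition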
# HEK293 Ca flux = MrgX1 antagonist counter-screen hit in parental HEK293 cells | shares compounds with MrgX1 antag | fluorescence ratio F(max-min)/F0 at 10 µM | Fluo-4 calcium fluorescence, FDSS | 4,000 tested, 2% active;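 active means duplicate-averaged calcium fluorescence ratio at least three times the standard deviation of buffer wells, a nonspecific response in parental cells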
# HEK293 Ca counter = MrgX1 allosteric activator counter-screen hit in parental HEK293 cells; shares compounds with MrgX1 antag; parental HEK293 calcium flux, Fluo-4 fluorescence ratio; active compounds read high; fluorescence ratio F(max-min)/F0 at 10 µM; 4,000 tested, 0.4% active; AID 624114;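 active means calcium fluorescence ratio, averaged over duplicates, at least 3 SD of the buffer-well ratio, meaning a nonspecific response in receptor-free cells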;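 further: untransfected parental HEK293 lacking MrgX1 used as counterscreen for MrgX1 allosteric activators; fluorescence change taken during the second addition on a kinetic imager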
# HEK293 Ca cntr2 = activity in parental HEK293 cells lacking MrgX1 receptor; AID 624115; 4,000 tested, 8.7% active; Fluo-4 calcium fluorescence (FDSS); active compounds read high; shares compounds with MrgX1 antag; fluorescence ratio F(max-min)/F0 at 10 µM;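 active means calcium fluorescence ratio at least three times the spread of buffer wells, meaning a non-specific response in parental cells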
# Active calls of the source: *; i = inactive; x = not tested or not shown. Compounds with a hit are over-represented: about 3.8% of the library has one in this group of screens.
SMILES,RGS4 pot,MrgX1 PAM,MrgX1 agonist,MrgX1 antag,RGS4 inh,Lipid droplet,MrgX1 antag conf,HEK293 Ca flux,HEK293 Ca counter,HEK293 Ca cntr2
CCCN1C2CCCC1CC(NC(=S)Nc1cc(C)cc(C)c1)C2 (stereo not drawn),i,i,i,-5.98*,i,0.5,i,i,i,i
O=C(Nc1cccc(F)c1)Nc1cccc(Cl)c1,i,i,i,-5.07*,i,-3.0,65.2%*,i,i,i
Cc1cccc(OC(C)C(=O)N/N=C\c2ccncc2)c1 (stereo not drawn),i,i,i,i,i,-2.9,x,x,x,x
CC(=O)c1ccc(NC(=O)Cc2ccsc2)cc1,i,i,i,i,i,-2.2,x,x,x,x
CC1CCC2(CC1)NC(=O)N(CC(=O)Nc1ccc(N3CCOCC3)cc1)C2=O (stereo not drawn),i,i,i,-4.68*,i,17.4,83.5%*,i,i,i
CN1C(=O)N(C)C2C1N(CN1CCCCC1)C(=O)N2CN1CCCCC1 (stereo not drawn),i,i,i,-4.93*,i,x,84.3%*,i,i,i
CC(C)C(c1nnnn1C1CCCC1)N1CCCc2ccccc21 (stereo not drawn),i,i,i,-6.05*,i,-44.9,i,i,i,i
COCCn1c(SCC(=O)Nc2cc(C)on2)nnc1C(C)C,i,i,i,i,i,1.9,x,x,x,x
CC(C)NC(=O)NC(=O)COc1ncnc2sccc12,i,i,i,-4.89*,i,-3.5,i,i,i,i
CCn1c(=O)[nH]c2cc(C(=O)Nc3cc(C)cc(C)c3)ccc2c1=O,i,i,i,-5.06*,i,4.5,82.3%*,i,i,i
Cc1ccc2sc(NC(=O)CSc3nc(C)cc(C)c3C#N)nc2c1,i,i,i,-6.36*,i,x,i,i,i,i
O=C(O)/C=C/C(=O)NCc1ccccc1,i,i,i,i,i,12.9,x,x,x,x
O=C(COc1ncnc2sccc12)NC1CCCc2ccccc21 (stereo not drawn),i,i,i,-7.44*,i,19.8,79.6%*,i,i,i
CCO[C@H]1OC(C(=O)NCc2ccccc2)=C[C@@H](c2cn(C(C)=O)c3ccccc23)[C@@H]1CCCO,i,i,i,i,i,10.2,x,x,x,x
Cc1[nH]n(-c2ccccc2)c(=O)c1C=Nc1ccc(S(=O)(=O)Nc2nccs2)cc1,i,i,i,i,i,-2.1,x,x,x,x
O=C(CCS(=O)(=O)c1ccc(Br)cc1)Nc1ccc(Br)cc1F,i,i,i,i,i,-3.0,x,x,x,x
C=CCn1c(SCc2c(Cl)cccc2Cl)nnc1-c1cccnc1,i,i,i,i,i,-12.4,x,x,x,x
COc1ccccc1C(=O)N/N=C(\C)c1cccnc1,i,i,i,i,i,x,x,x,x,x
Cc1ccc(S(=O)(=O)n2nnc3ccccc32)c(C)c1C,i,i,i,-4.8*,i,5.7,i,i,i,i
CC1(c2ccc(C#N)cc2)NC(=O)N(CC(=O)Nc2cc(S(=O)(=O)N3CCOCC3)ccc2Cl)C1=O (stereo not drawn),i,i,i,-7.33*,i,24.6,i,i,i,i
O=C(O)CCCC(=O)Nc1ccccc1C(=O)O,i,i,i,-6.44*,i,x,i,i,i,i
CCN(CC)S(=O)(=O)c1cc(NC(=O)CN2C(=O)NC3(CCCc4ccccc43)C2=O)ccc1C (stereo not drawn),i,i,i,-6.07*,i,12.0,85.3%*,i,i,i
COc1ccc(/C=C(\CC(=O)O)c2nc3ccccc3s2)cc1O,i,i,i,i,i,12.8,x,x,x,x
NC(N)=NS(=O)(=O)c1ccc(NC(=S)NC(=O)c2ccc3c(c2)OCO3)cc1,i,i,i,i,i,2.8,x,x,x,x
CCC(C(=O)Nc1c2c(nn1C(C)(C)C)CS(=O)(=O)C2)c1ccccc1 (stereo not drawn),i,i,i,-8.06*,i,-22.2,i,i,i,i
SMILES,RGS4 pot,MrgX1 PAM,MrgX1 agonist,MrgX1 antag,RGS4 inh,Lipid droplet,MrgX1 antag conf,HEK293 Ca flux,HEK293 Ca counter,HEK293 Ca cntr2
CCN1C(=O)N[C@@H](c2cccc(C(F)(F)F)c2)[C@@H](C(=O)OC)[C@H]1C,i,i,i,i,i,x,x,x,x,x
COc1ccc(NS(=O)(=O)c2ccc(C(=O)N3CCN(Cc4ccccc4)CC3)cc2)cc1,i,i,i,-5.86*,i,5.2,i,i,i,i
C/C=C\C(=O)Nc1cccc(C2=NOC3(C2)C[C@@H](C(N)=O)N(C(=O)c2ccc(OC)cc2)C3)c1 (stereo partly drawn),i,i,i,i,i,x,x,x,x,x
O=C(CSc1nc2ccccc2s1)NCC1CCCO1 (stereo not drawn),i,i,i,-5.94*,i,1.2,i,i,i,i
CC(=O)Nc1ccc(S(=O)(=O)Nc2cc([N+](=O)[O-])ccc2C)cc1,i,i,i,i,i,2.0,x,x,x,x
COc1ccc(NC2c3ccccc3C(=O)N2Cc2ccco2)cc1OC (stereo not drawn),i,i,i,-5.36*,i,27.5,i,i,i,i
COCCNC(=O)/C=C/c1c(Cl)cccc1Cl,i,i,i,i,i,2.4,x,x,x,x
CC1=[N+](C)N(c2ccccc2)C(=O)C1N=Cc1ccccc1Cl (stereo not drawn),i,i,i,i,i,1.2,x,x,x,x
